Data from ChEMBL document CHEMBL2434874, “Synthesis and antiproliferative activity of benzofuran-based analogs of cercosporamide against non-small cell lung cancer cell lines” (Eur J Med Chem, 2013).

Assays:
[1] = Cytotoxicity against human NSCLC-N6 cells expressing mutant p53 by MTT assay; assay type: functional, cell-based
Method in brief: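 Cells grown in RPMI 1640 and seeded in 96-well plates (NSCLC-N6 at 10⁵ cells/mL). Cells exposed to drug continuously. Growth measured colorimetrically by mitochondrial reduction of MTT to formazan, with solubilized formazan read at 570 nm. Eight replicates per concentration; control growth from 8 determinations.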

A549 = assay: Cytotoxicity against human A549 cells expressing wild type p53 by MTT assay; assay type: functional, cell-based
[2] = Homo sapiens, NSCLC-N6, read-out: IC50
[3] = Homo sapiens, A549, read-out: IC50

Row | SMILES | IC50 [1, 2] | IC50 (A549; [3]) | IC50 ([1]; nsclc-n6) | IC50 (A549; a549)
1 | CCOC(=O)c1oc2cc(O)cc(O)c2c1C | 65.6 µM | 68.6 µM |  | 
2 | CCOC(=O)c1oc2cc(OC)cc(OC)c2c1C |  |  | Not Active | Not Active
3 | COc1cc(OC)c2c(C)c(C(=O)Nc3ccccn3)oc2c1C(N)=O | > 84.4 µM | > 84.4 µM |  | 
4 | CCOC(=O)c1oc2c(C(N)=O)c(O)cc(O)c2c1C | 32.9 µM | 24 µM |  | 
5 | COc1cc(OC)c2c(C)c(C=O)oc2c1 |  |  | Not Active | Not Active
6 | COc1cc(OC)c2c(C)c(C=O)oc2c1C(N)=O | 44.4 µM | 63.8 µM |  | 
7 | COc1cc(OC)c2c(C)c(C(=O)NCc3ccccc3)oc2c1C(N)=O | > 81.4 µM | 54.8 µM |  | 
8 | CCOC(=O)c1oc2c(C#N)c(OC)cc(OC)c2c1C |  |  | Not Active | Not Active
9 | COc1cc(OC)c2c(C)c(C(=O)Nc3ccncc3)oc2c1C(N)=O | < 9.3 µM | < 9.3 µM |  | 
10 | CCOC(=O)c1oc2cc(OCc3ccccc3)cc(OCc3ccccc3)c2c1C | > 72 µM | > 72 µM |  | 
11 | COc1cc(OC)c2c(C)c(C(=O)Nc3ccccc3)oc2c1C(N)=O | < 9.3 µM | < 9.3 µM |  | 
12 | Cc1c(C=O)oc2cc(O)cc(O)c12 |  |  | Not Active | Not Active
13 | Cc1c(C=O)oc2c(C(N)=O)c(O)cc(O)c12 | 60.8 µM | 108 µM |  | 
14 | CCOC(=O)c1oc2c(Br)c(OC)cc(OC)c2c1C | > 87.4 µM | > 87.4 µM |  | 
15 | Cc1c(C=O)oc2cc(OCc3ccccc3)cc(OCc3ccccc3)c12 | > 80.6 µM | > 80.6 µM |  | 
16 | CCCNC(=O)c1oc2c(C(N)=O)c(OC)cc(OC)c2c1C | > 93.6 µM | > 93.6 µM |  | 
17 | COc1cc(OC)c2c(C)c(C=O)oc2c1Br |  | 49.5 µM | Not Active | 
18 | CCOC(=O)c1oc2c(C(N)=O)c(OCc3ccccc3)cc(OCc3ccccc3)c2c1C | < 7.2 µM | < 7.2 µM |  | 
19 | COc1cc(OC)c2c(C)c(C(N)=O)oc2c1C(N)=O | 22.6 µM | 39.4 µM |  | 
20 | COc1cc(OC)c2c(C)c(C=O)oc2c1C#N |  |  | Not Active | Not Active
21 | CCOC(=O)c1oc2c(C(N)=O)c(OC)cc(OC)c2c1C |  |  | Not Active | Not Active
